Laboratory results as given in ChEMBL document CHEMBL3272222, “Heterocyclic and piperonylic acid esters of 1-methyl-4-piperidinol as analgesics” (J Med Chem, 1977).
Activity calls are given as the source filed them. No cut-off for these calls is given here.

What was measured:
Mus musculus [1] = assay: Analgesic activity in sc dosed mouse by hot-plate assay; assay type: functional
Outline: (§1)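 Mice dosed subcutaneously with compounds as water-soluble salts. ED50 in mg/kg, with 95% confidence limits from probit analysis. Overt toxicity was also noted at the doses given.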

Mus musculus [2] = assay: Toxicity in mouse at 60 mg/kg, sc; assay type: organism-based; set-up: dose 60 mg/kg, route subcutaneous; details: in vivo
Outline: (§2)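 Toxic signs were recorded in mice during analgesic testing after subcutaneous doses of the compounds, given as water-soluble salts.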

Mus musculus [3] = assay: Toxicity in mouse at 50 mg/kg, sc; assay type: organism-based; set-up: dose 50 mg/kg, route subcutaneous; details: in vivo; outline: as §2
Mus musculus [4] = assay: Analgesic activity in mouse at 20 mg/kg, sc by hot-plate assay; assay type: functional, organism-based; set-up: dose 20 mg/kg
Outline: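 Mouse hot-plate analgesia test. Compounds were given subcutaneously as water-soluble salts. ED50 values carry 95% confidence limits from probit analysis.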

Mus musculus [5] = assay: Toxicity in mouse at 40 mg/kg, sc; assay type: organism-based; set-up: dose 40 mg/kg, route subcutaneous; details: in vivo; outline: as §2
[6] = biological target: Opioid receptor (Rattus norvegicus) (UniProt P33533+P34975+P33535); details: Brain
Mus musculus [7] = assay: Analgesic activity in sc dosed mouse by Nilsen method; assay type: functional; outline: as §1
Mus musculus [8] = assay: Analgesic activity in sc dosed mouse assessed as inhibition of p-phenylquinone-induced abdominal-stretching; assay type: functional
Mus musculus [9] = assay: Toxicity in mouse at 20 mg/kg, sc; assay type: organism-based; set-up: dose 20 mg/kg, route subcutaneous; details: in vivo; outline: as §2
Mus musculus [10] = assay: Analgesic activity in mouse at 10 mg/kg, sc by tail-flick assay; assay type: functional, organism-based; set-up: dose 10 mg/kg
Mus musculus [11] = assay: Analgesic activity in sc dosed mouse by tail-flick assay; assay type: functional
Mus musculus [12] = assay: Analgesic activity in mouse assessed as inhibition of p-phenylquinone-induced abdominal-stretching at 10 mg/kg, sc; assay type: functional, organism-based; set-up: dose 10 mg/kg
Outline: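 Mice were dosed subcutaneously with test compounds as water-soluble salts and then run in the tail-flick assay and in the p-phenylquinone-induced abdominal-stretching (PPQ) assay.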

Rhesus monkey [13] = assay: Toxicity in monkey assessed as retching at 12 mg/kg administered as single dose; assay type: organism-based, Macaca mulatta; set-up: dose 12 mg/kg; details: in vivo
Rhesus monkey [14] = assay: Toxicity in monkey assessed as morphine-like dependence liability; assay type: organism-based, Macaca mulatta; details: in vivo
Outline: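 Physical dependence liability of the morphine type was assessed in Rhesus monkeys.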

Rhesus monkey [15] = assay: Toxicity in monkey assessed as increased respiration at 12 mg/kg administered as single dose; assay type: organism-based, Macaca mulatta; set-up: dose 12 mg/kg; details: in vivo
Mus musculus [16] = assay: Toxicity in mouse at 30 mg/kg, sc; assay type: organism-based; set-up: dose 30 mg/kg, route subcutaneous; details: in vivo; outline: as §2
Rhesus monkey [17] = assay: Toxicity in monkey assessed as increase in severity of abstinence signs at 6 mg/kg administered as single dose; assay type: organism-based, Macaca mulatta; set-up: dose 6 mg/kg; details: in vivo
Outline: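 Rhesus monkeys were used in single-dose suppression tests for physical dependence. The compound was given at 6.0 mg/kg and the severity of abstinence signs was scored.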

Rhesus monkey [18] = assay: Toxicity in monkey assessed as piloerection at 12 mg/kg administered as single dose; assay type: organism-based, Macaca mulatta; set-up: dose 12 mg/kg; details: in vivo
Rhesus monkey [19] = assay: Toxicity in nonwithdrawn monkey assessed as mild abstinence signs at 6 mg/kg administered as single dose; assay type: organism-based, Macaca mulatta; set-up: dose 6 mg/kg; details: in vivo
Rhesus monkey [20] = assay: Toxicity in monkey assessed as tremors at 12 mg/kg administered as single dose; assay type: organism-based, Macaca mulatta; set-up: dose 12 mg/kg; details: in vivo
Rhesus monkey [21] = assay: Toxicity in nonwithdrawn monkey assessed as mild CNS depression at 6 mg/kg administered as single dose; assay type: organism-based, Macaca mulatta; set-up: dose 6 mg/kg; details: in vivo

Sequence of Opioid receptor (Rattus norvegicus) (P33533 whole entry, looked up): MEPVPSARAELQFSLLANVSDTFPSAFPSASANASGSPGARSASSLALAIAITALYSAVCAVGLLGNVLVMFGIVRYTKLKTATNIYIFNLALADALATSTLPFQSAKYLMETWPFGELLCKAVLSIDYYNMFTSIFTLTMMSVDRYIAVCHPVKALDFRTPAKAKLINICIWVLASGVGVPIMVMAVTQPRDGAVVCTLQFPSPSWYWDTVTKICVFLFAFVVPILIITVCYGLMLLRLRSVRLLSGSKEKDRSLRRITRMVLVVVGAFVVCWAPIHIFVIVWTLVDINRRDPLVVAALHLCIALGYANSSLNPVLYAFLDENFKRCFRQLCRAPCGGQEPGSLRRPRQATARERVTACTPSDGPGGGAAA
Sequence of Opioid receptor (Rattus norvegicus) (P33535 whole entry, looked up): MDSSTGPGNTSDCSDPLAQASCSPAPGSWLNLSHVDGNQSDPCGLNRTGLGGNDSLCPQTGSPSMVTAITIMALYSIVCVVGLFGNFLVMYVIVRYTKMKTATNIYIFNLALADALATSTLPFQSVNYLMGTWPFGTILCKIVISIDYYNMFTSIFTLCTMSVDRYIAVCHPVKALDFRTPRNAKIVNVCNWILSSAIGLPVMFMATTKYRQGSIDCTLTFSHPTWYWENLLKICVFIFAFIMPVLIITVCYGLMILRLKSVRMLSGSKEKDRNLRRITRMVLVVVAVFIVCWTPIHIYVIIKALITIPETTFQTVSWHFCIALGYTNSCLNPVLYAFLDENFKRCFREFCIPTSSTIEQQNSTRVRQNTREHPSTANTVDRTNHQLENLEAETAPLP
Sequence of Opioid receptor (Rattus norvegicus) (P34975 whole entry, looked up): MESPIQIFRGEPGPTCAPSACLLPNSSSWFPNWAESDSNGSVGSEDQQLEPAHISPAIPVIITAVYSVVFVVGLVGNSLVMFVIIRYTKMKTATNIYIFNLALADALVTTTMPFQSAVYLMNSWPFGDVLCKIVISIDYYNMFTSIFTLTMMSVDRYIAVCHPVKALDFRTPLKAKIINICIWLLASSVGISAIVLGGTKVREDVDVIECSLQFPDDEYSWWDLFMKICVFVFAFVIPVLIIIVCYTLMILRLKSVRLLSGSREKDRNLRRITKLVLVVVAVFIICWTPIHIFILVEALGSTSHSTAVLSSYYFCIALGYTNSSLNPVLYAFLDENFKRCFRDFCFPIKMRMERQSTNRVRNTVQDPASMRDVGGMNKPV

CN1CCC(OC(=O)c2cnc3ccccc3c2)CC1.Cl
ED50 (Mus musculus [1]): 11.2 mg/kg | Activity (Mus musculus [2]): Non-toxic

CN1CCC(OC(=O)c2ccc(Br)o2)CC1.Cl
ED50 (Mus musculus [1]): 17.7 mg/kg

CN1CCC(OC(=O)C2c3ccccc3Oc3ccccc32)CC1.Cl
ED50 (Mus musculus [1]): 35 mg/kg

CN1CCC(OC(=O)c2ccco2)CC1.O=C(O)/C=C\C(=O)O
ED50 (Mus musculus [1]): 12.5 mg/kg | Activity (Mus musculus [3]): Non-toxic

Cc1c(C(=O)OC2CCN(C)CC2)c(C)n(C)c1C
Activity (Mus musculus [4]): Active

Cc1[nH]c(C)c(C(=O)OC2CCCN(C)C2)c1C (stereo not given)
ED50 (Mus musculus [1]): inactive

CN1CCC(OC(=O)c2cccs2)CC1.Cl
ED50 (Mus musculus [1]): 13.3 mg/kg | Activity (Mus musculus [5]): Non-toxic | ED50 [6]: > 100 µM | ED50 (Mus musculus [7]): inactive

CN1CCC(OC(=O)c2cnc3ccccc3n2)CC1
ED50 (Mus musculus [1]): inactive

CCOC(=O)C1(c2ccccc2)CCN(C)CC1
ED50 [6]: 0.7 µM

CN1CCC(OC(=O)c2ccc3ncccc3c2)CC1.Cl
ED50 (Mus musculus [1]): 9.3 mg/kg | Activity (Mus musculus [5]): Non-toxic | Activity (Mus musculus [3]): Toxic | ED50 [6]: > 100 µM | ED50 (Mus musculus [7]): 29.7 mg/kg

CN1CCCC(COC(=O)c2ccc3c(c2)OCO3)C1.Cl (stereo not given)
ED50 (Mus musculus [1]): 22.7 mg/kg

Cc1ccc(C(=O)OC2CCN(C)CC2)s1
ED50 (Mus musculus [1]): inactive

CN1CCC(OC(=O)c2ccncc2)CC1.O=C(O)/C=C\C(=O)O
ED50 (Mus musculus [1]): 44.2 mg/kg

Cc1ccc(C(=O)OC2CCN(C)CC2)cc1C
Activity (Mus musculus [4]): Active

Cc1[nH]c(C)c(C(=O)OC2CCN(C)CC2)c1C
ED50 (Mus musculus [8]): 15.1 mg/kg | Activity (Mus musculus [9]): Non-toxic | Activity (Mus musculus [10]): Active | ED50 (Mus musculus [11]): 15.1 mg/kg | ED50 [6]: 1 µM | Activity (Mus musculus [12]): Active

CN1CCC(OC(=O)c2ccc3c(c2)OCO3)CC1.Cl
Activity (Rhesus monkey [13]): Toxic | Activity (Rhesus monkey [14]): Non-toxic | Activity (Rhesus monkey [15]): Toxic | Activity (Mus musculus [16]): Non-toxic | Activity (Rhesus monkey [17]): Toxic | ED50 [6]: 30 µM | Activity (Rhesus monkey [18]): Toxic | Activity (Rhesus monkey [19]): Toxic | Activity (Rhesus monkey [20]): Toxic | Activity (Rhesus monkey [21]): Toxic

CN1CCC(OC(=O)c2ccoc2)CC1.O=C(O)/C=C\C(=O)O
ED50 (Mus musculus [1]): 27.9 mg/kg
